Experimental data taken from ChEMBL document CHEMBL4007439, “Design, Synthesis, and Evaluation of a Novel Series of Oxadiazine Gamma Secretase Modulators for Familial Alzheimer's Disease” (J Med Chem, 2017).
The source made the active and inactive calls. No cut-off for these calls is given here.

What was measured:
[1] = Modulation of gamma-secretase in human H4 cells expressing human APP751 assessed as inhibition of amyloid beta 42 production incubated overnight by sandwich ELISA; assay type: cell-based
Procedure, shortened: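 Aβ42 EC50 in H4 cells overexpressing WT human APP751; each value is the average of n > 2 assays, each run in duplicate.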

[2] = tested on: Mus musculus; experiment: Reduction in amyloid beta 42 levels in mouse brain at 30 mg/kg, po measured at 6 hrs post dose by ELISA; assay type: functional
Procedure, shortened: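 Single oral dose of 30 mg/kg; brain (mouse, rat) and rat CSF Aβ42 and Aβ37 measured 6 h post-dose, expressed relative to vehicle; total and free brain drug levels and brain:plasma ratio taken at the same time.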

[3] = Unbound intrinsic clearance in rat hepatocytes; assay type: ADME, cell-based, Hepatocyte

SMILES	EC50 [1] [nM]	Activity [2]	EC50 ([1]; Homo sapiens) [nM]	CL free [3] [L/h/kg]
COc1nc(C2=NOCC3CN(c4ccc(Cl)cc4C(F)(F)F)CCN23)ccc1-n1cnc(C)c1 (single isomer, unassigned; (+))	64	–	–	–
COc1cc(C2=NOC[C@H](COc3ccc(Cl)cc3C(F)(F)F)N2)ccc1-n1cnc(C)c1	–	inactive	109	–
COc1nc(C2=NOC[C@H](COc3ccc(F)cc3C)N2)ccc1-c1ccnc(C)c1	–	–	98	195.5
COc1cc(C2=NOC[C@H](COc3ccc(Cl)cc3C(F)(F)F)N2C)ccc1-n1cnc(C)c1	–	inactive	113	–
COc1cc(C2=NOC[C@@H](COc3ccc(F)cc3C)N2)ccc1-c1ccnc(C)c1	–	inactive	6450	–
